Reference: the M2OR odorant receptor database

How the values were obtained:
Settings in all cases: stereoisomer not certain
UniProt L7MU75 = target: T1, UniProt L7MU75
T1 sequence (whole entry): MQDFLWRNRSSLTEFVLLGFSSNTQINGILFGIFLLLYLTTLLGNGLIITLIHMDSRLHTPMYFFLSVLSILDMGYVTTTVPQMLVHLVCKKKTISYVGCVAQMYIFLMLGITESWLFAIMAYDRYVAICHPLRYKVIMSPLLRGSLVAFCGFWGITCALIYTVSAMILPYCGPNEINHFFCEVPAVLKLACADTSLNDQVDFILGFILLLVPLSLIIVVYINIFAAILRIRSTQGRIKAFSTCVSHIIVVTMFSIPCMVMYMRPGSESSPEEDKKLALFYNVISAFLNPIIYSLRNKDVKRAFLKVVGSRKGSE
In short: (§1)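 Values were gathered from published papers (main text and supplementary material), with extra details requested from the original authors when needed, and checked for typos and inconsistencies. Each receptor–molecule pair is called responsive (active) if the original authors judged the measured signal statistically different from baseline, and non-responsive (inactive) otherwise. Assay methods varied by source, often transient mammalian cell-line luciferase assays. Recorded details include cell line, G-protein, co-transfected protein and tags.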

UniProt L7N210 = target: T2, UniProt L7N210
T2 sequence (whole entry): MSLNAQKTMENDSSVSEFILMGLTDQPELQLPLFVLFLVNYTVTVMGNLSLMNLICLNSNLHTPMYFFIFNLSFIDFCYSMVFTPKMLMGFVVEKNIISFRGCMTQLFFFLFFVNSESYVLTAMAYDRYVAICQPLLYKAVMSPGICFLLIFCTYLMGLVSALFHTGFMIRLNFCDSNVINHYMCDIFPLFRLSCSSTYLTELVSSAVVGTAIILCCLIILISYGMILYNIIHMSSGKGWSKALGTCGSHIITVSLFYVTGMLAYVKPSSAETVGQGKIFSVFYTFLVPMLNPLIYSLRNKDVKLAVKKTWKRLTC
In short: as §1

UniProt Q3KPB0 = target: T3, UniProt Q3KPB0
T3 sequence (whole entry): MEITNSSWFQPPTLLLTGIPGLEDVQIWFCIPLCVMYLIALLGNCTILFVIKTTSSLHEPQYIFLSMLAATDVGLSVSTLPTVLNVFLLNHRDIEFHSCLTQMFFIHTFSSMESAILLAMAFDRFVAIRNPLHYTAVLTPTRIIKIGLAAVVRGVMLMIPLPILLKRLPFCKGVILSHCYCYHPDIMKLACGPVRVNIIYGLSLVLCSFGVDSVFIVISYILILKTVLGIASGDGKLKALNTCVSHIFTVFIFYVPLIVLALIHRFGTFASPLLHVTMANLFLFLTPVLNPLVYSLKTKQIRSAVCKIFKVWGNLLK
In short: as §1

UniProt Q3U0P3 = target: T4, UniProt Q3U0P3
T4 sequence (whole entry): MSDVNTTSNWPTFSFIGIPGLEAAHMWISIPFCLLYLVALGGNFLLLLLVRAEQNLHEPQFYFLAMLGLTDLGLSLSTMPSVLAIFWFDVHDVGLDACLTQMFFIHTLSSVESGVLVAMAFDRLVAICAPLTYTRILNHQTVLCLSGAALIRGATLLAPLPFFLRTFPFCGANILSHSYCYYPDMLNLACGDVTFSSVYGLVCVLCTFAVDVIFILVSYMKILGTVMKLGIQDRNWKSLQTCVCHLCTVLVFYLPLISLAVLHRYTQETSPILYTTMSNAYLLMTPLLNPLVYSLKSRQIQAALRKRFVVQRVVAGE
In short: as §1

UniProt Q7TQU8 = target: T5, UniProt Q7TQU8
T5 sequence (whole entry): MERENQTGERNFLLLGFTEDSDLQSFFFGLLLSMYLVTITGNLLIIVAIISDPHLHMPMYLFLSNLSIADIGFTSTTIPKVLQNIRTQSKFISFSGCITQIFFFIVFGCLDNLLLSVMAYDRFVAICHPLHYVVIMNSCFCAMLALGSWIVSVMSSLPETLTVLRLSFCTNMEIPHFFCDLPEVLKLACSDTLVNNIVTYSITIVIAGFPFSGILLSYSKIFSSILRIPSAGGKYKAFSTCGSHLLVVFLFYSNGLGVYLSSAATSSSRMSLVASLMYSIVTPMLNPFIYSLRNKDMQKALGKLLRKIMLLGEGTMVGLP
In short: as §1

UniProt Q7TR79 = target: T6, UniProt Q7TR79
T6 sequence (whole entry): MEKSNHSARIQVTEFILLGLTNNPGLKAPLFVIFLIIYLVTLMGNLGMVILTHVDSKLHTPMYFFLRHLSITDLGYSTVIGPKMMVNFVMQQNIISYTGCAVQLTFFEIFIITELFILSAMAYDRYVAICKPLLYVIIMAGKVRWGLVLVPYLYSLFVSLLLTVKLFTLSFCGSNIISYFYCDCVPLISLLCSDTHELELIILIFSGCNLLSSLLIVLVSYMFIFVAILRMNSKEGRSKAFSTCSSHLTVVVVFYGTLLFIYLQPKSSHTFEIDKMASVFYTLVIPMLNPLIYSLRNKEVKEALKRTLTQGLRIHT
In short: as §1

Compound | odorant receptor agonist call (UniProt L7MU75) | odorant receptor agonist call (UniProt L7N210) | odorant receptor agonist call (UniProt Q3KPB0) | odorant receptor agonist call (UniProt Q3U0P3) | odorant receptor agonist call (UniProt Q7TQU8) | odorant receptor agonist call (UniProt Q7TR79)
C=CC(=C)CCC=C(C)C | inactive | inactive | inactive | inactive | inactive | inactive
CC(=O)C1(C)CC2=C(CCCC2(C)C)CC1C (stereo unspecified) | inactive | inactive | inactive | inactive | inactive | inactive
CCC=CCCCCC=O | inactive | inactive | inactive | inactive | inactive | inactive
CCc1ccc(O)cc1 | inactive | active | inactive | inactive | inactive | inactive
CC=Cc1ccc(OC)cc1 | inactive | inactive | inactive | inactive | inactive | inactive
CSSCc1ccco1 | inactive | inactive | inactive | inactive | inactive | inactive
COC(OC)c1ccccc1 | inactive | inactive | inactive | inactive | inactive | inactive
CCC(C)O (stereo unspecified) | inactive | inactive | inactive | inactive | inactive | inactive
COc1nccnc1C | active | inactive | inactive | inactive | inactive | inactive
CCOC(=O)C(C)CC (stereo unspecified) | inactive | inactive | inactive | inactive | inactive | inactive
CC(C)CCN | inactive | inactive | inactive | inactive | inactive | inactive
CC(CC=O)CCCC(C)(C)O (stereo unspecified) | inactive | inactive | inactive | inactive | inactive | inactive
CCOC(=O)CC(C)C | inactive | inactive | inactive | inactive | inactive | inactive
C=C(CC)CCCC(C)(C)O | inactive | inactive | inactive | inactive | inactive | inactive
CCc1ccccc1O | inactive | inactive | inactive | inactive | inactive | inactive
Cc1c(C)c(C)c(C=O)c(C)c1C | inactive | active | inactive | inactive | inactive | inactive
